Data set [1] is described as follows: Metabolic stability in mouse plasma assessed as compound remaining after 2 hrs. The format is ADME, cell-free. The settings on record: read-out: Stability.
The nature of data set [2]: Half life in human liver microsomes. Format: ADME. In general terms: Microsomes from liver hold many membrane-bound enzymes, among them those of drug oxidation.
Data set [3] has as its target T1, ATP-dependent 6-phosphofructokinase (Trypanosoma cruzi, UniProt Q4E657).
T1 sequence (Q4E657 whole entry): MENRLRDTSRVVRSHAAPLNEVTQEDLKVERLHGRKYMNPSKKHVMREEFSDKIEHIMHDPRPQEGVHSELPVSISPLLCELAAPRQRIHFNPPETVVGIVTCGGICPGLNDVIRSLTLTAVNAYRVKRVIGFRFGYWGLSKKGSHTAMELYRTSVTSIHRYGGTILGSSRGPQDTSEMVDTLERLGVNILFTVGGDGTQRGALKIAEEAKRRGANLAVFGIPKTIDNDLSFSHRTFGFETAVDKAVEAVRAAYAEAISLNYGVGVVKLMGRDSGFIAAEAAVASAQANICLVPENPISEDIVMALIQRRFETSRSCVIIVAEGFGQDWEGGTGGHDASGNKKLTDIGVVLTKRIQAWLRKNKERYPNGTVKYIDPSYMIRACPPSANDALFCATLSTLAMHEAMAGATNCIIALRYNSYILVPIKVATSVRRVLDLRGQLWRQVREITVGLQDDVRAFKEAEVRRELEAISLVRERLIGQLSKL
The data set is described as follows: Inhibition of Trypanosoma cruzi PFK.

For data set [4], the target named is T2, ATP-dependent 6-phosphofructokinase (Trypanosoma cruzi) (UniProt Q4E657).
T2 sequence (whole entry): T1 sequence (Q4E657 whole entry)
Description: Inhibition of Trypanosoma cruzi PFK at 57 uM. The gist of the method: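 PFK activity is measured by coupling ADP production to ADP-Glo luciferase luminescence at end point. Percent inhibition is recorded at 57 μM, the highest concentration of the dose series, with at least 3 separate experiments averaged.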

Data set [5] in a line: Aqueous kinetic solubility of the compound. Format: physicochemical. The settings on record: buffer; read-out: Kinetic_solubility.
The nature of data set [6]: Cytotoxicity against human MRC5 cells assessed as intracellular ATP content after 72 hrs by Cell titer-Glo luminiscent assay. The format is cell-based.
The test system of data set [7] is Trypanosoma brucei brucei. Description: Antitrypanosomal activity against Trypanosoma brucei brucei Lister 427 assessed as cell viability after 72 hrs by alamar blue assay. The format is functional. The settings on record: for pEC50: Lister 427, 72 h, read-out: ED50 (the source's name). On the technique in general: The colour change of resazurin is a common sign of viable cells or microbes.

Data set [8] addresses T3, ATP-dependent 6-phosphofructokinase (Trypanosoma brucei) (UniProt O15648).
T3 sequence (whole entry): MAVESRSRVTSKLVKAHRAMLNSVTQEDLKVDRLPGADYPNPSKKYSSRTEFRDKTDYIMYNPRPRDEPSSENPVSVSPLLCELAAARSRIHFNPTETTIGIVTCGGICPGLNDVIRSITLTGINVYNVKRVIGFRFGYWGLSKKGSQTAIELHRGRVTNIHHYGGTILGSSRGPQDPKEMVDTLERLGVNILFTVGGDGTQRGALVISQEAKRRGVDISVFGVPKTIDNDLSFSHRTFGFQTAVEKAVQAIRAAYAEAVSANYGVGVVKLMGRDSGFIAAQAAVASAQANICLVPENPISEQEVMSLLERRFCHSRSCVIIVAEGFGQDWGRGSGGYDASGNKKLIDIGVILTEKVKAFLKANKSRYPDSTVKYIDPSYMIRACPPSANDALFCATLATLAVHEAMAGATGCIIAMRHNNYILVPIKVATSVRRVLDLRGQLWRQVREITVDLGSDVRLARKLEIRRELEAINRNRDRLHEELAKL
Description: Inhibition of Trypanosoma brucei PFK-mediated ADP production using ATP/fructose-6-phosphate as substrate at 57 uM by luciferase based luminescence assay. The gist of the method: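 Recombinant T. brucei PFK; ADP formed by the enzyme is converted to a luminescent signal by a modified luciferase ADP-Glo detection, read at end point.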

Data set [9] is described as follows: Metabolic stability in human plasma assessed as compound remaining after 2 hrs. Format: ADME, cell-free. To be noted: read-out: Stability.
Data set [10] deals with T4, ATP-dependent 6-phosphofructokinase (Trypanosoma brucei, UniProt O15648).
T4 sequence (O15648 whole entry): T3 sequence (whole entry)
The data set is described as follows: Inhibition of Trypanosoma brucei PFK-mediated ADP production using ATP/fructose-6-phosphate as substrate by luciferase based luminescence assay. The gist of the method:
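Recombinant enzyme; ADP formed by PFK detected with modified luciferase (ADP-Glo) luminescent end-point in 1536-well format.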

Data set [11] in a line: Half life in rat liver microsomes. The format is ADME.
Data set [12] is described as follows: Half life in mouse liver microsomes. Format: ADME, Microsome.
In data set [13] the target is T4, ATP-dependent 6-phosphofructokinase. The data set is described as follows: Competitive inhibition Trypanosoma brucei PFK using fructose-6-phosphate as substrate by Line-weaver Burk plot analysis. In a few lines: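 Coupled biochemical PFK assay titrating F6P at several inhibitor levels (0, 1.5, 12.5, 50, 100 nM), ATP held saturating at 0.5 mM; initial velocities analysed by Lineweaver–Burk transformation, Ki from secondary plots.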

In data set [14] the test system is Trypanosoma brucei brucei. The data set is described as follows: Antitrypanosomal activity against Trypanosoma brucei brucei Lister 427 assessed as cell viability at 1.3 to 33.3 ug/ml after 72 hrs by alamar blue assay. The format is functional, organism-based.
Data set [15] has as its target T5, ATP-dependent 6-phosphofructokinase, muscle type (Oryctolagus cuniculus) (UniProt P00511).
T5 sequence (whole entry): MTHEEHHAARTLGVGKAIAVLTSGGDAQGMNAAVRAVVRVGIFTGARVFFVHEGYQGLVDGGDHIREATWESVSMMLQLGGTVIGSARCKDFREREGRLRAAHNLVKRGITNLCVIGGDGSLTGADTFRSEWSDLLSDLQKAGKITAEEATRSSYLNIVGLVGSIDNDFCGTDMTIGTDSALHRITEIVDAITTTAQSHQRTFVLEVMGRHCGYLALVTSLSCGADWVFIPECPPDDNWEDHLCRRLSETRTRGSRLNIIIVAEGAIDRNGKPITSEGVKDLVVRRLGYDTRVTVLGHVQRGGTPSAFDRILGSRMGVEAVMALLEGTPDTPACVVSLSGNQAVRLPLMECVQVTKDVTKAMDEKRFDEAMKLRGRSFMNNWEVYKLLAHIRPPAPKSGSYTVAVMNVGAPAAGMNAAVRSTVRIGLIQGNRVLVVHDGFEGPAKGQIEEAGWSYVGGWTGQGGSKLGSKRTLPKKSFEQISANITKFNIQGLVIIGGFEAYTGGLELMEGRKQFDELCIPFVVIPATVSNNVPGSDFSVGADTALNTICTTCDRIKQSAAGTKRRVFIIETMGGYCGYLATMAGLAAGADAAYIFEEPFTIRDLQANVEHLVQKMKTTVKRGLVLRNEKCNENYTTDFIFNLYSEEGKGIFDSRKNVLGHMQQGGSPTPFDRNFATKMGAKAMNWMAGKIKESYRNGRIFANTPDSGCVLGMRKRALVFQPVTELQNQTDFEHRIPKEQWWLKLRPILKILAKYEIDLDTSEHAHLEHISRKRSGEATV
The data set is described as follows: Inhibition of recombinant rabbit muscle PFK expressed in PFK-deficient Escherichia coli DF1020DE3 using ATP/fructose 6 phosphate as substrate at 1 uM. The format is tissue-based. The settings on record: Muscle tissue.

The target in data set [16] is T4, ATP-dependent 6-phosphofructokinase. Description: Mixed type inhibition Trypanosoma brucei PFK using ATP as substrate by Line-weaver Burk plot analysis. In a few lines:
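Coupled biochemical PFK assay titrating ATP at several inhibitor levels (0, 1.5, 12.5, 50, 100 nM), F6P held saturating at 2 mM; initial velocities analysed by Lineweaver–Burk transformation, Ki from secondary plots.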

As a reminder, the half-life is the time in which the quantity being followed falls by half. What is called pIC50 is the IC50 on a negative log10 scale, so that one unit is a factor of ten. As a reminder, the inhibition is the change of the read-out against control, counted positive when it falls. Broadly, the CC50 is the concentration that lowers cell viability or growth by half. One may read the pKi as the Ki on a negative log10 scale, so that one unit is a factor of ten.

pEC50, pIC50, pKi: −log10 of the molar value. Converted amounts (≈) assume the structure as drawn. The source made the active and inactive calls. The rule behind the calls is not given here.

Take `O=C(Cc1ccc(Cl)c(Cl)c1)Nc1ccc(S(=O)(=O)Nc2ccon2)cc1`: the remaining at 2 h in data set [1] and in [9] was more than 95% throughout. Besides, the half-life was 5.5 h in [2], more than 0.5 h in [11] and 3.85 h in data set [12]. Also, the results for the pIC50 in data set [3] and in [10] were 6.89 and 6.43, respectively. Besides, the inhibition in data set [4] and in [8] was more than 80% throughout. Also, the solubility kinetic in data set [5] was more than 81 µg/mL. Also, the CC50 at 72 h in data set [6] is more than 46000 nM. In addition, the Activity result in [7] was “Dose-dependent effect”. The pEC50 in [7] is 4.79.
In the case of `Cc1cc(NS(=O)(=O)c2ccc(NC(=O)Cc3ccc(Cl)c(Cl)c3)cc2)no1`, the negative-log IC50 (pIC50) was 6.64 in data set [3] and 6.39 in [10]. Moreover, the inhibition in [4] and in data set [8] was more than 80% in each case. Also, the solubility kinetic in data set [5] is 23.3 µg/mL (≈ 52.9 µM). The half-maximal cytotoxic concentration (CC50) at 72 h in [6] is more than 46000 nM. In [7], the Activity entry was “Dose-dependent effect”. For the same molecule, the pEC50 in [7] was 4.57. The half-life in [11] stood at 0.162 h; in [12], 6.8 h.
`Cc1cc(NS(=O)(=O)C2CCN(C(=O)Cc3ccc(Cl)c(Cl)c3)CC2)no1`: the pIC50 in [3] was 4.89; in [10], 4.48. For the same molecule, the inhibition in data set [4] and in data set [8] was more than 80% throughout.
`O=C(Cc1ccc(F)c(Cl)c1)Nc1ccc(S(=O)(=O)Nc2nncs2)cc1`: the remaining at 2 h in data set [1] and in [9] was more than 95% each time. Also, the figures for the pIC50 in data set [3] and in data set [10] were 6.76 and 7.82, respectively. The pKi in data set [13] is 7.28; in data set [16], 6.62. Further, the inhibition in [4] and in [8] was more than 80% throughout. Besides, the outcome in [14] was inactive. Besides, the inhibition result in data set [15] was “inactive”. In data set [5], the solubility kinetic is more than 81 µg/mL. For the same molecule, the CC50 at 72 h in [6] was more than 46000 nM. The half-life in [11] was more than 0.5 h.
For `O=C(Cc1ccc(Cl)c(Cl)c1)Nc1ccc(S(=O)(=O)Nc2ccccc2)cc1`, the pIC50 in data set [3] and in data set [10] was 4.79 in each case. The inhibition in data set [4] and in [8] was more than 80% each time.
As to `Cc1cc(NS(=O)(=O)c2ccc(NC(=O)Cc3ccc(Cl)c(C(F)(F)F)c3)cc2)no1`, the pIC50 in data set [3] is 6.04; in [10], 6.17. Besides, the inhibition in data set [4] and in [8] was more than 80% in each case.
For the molecule `CN(C)c1cccc(NS(=O)(=O)c2ccc(NC(=O)Cc3ccc(Cl)c(Cl)c3)cc2)c1`, the negative logarithm of the IC50 (pIC50) in data set [3] is 4.94; in [10], 5.24. Also, the inhibition in data set [4] and in data set [8] was more than 80% each time.

The values are drawn from ChEMBL document CHEMBL3108713, “Identification of ML251, a Potent Inhibitor of T. brucei and T. cruzi Phosphofructokinase” (ACS Med Chem Lett, 2014).
